Where a chain is given by its changes, count along the chain named. Several values for one entry are separate records, joined by “and”; a condition that tells them apart may be missing. Equal values may be shown once.

Assay [1] concerns the target T1, recombinant GAC (residues 128-603) (Mus musculus, UniProt D3Z7P3).
T1 sequence (D3Z7P3 128-603 isoform D3Z7P3-2): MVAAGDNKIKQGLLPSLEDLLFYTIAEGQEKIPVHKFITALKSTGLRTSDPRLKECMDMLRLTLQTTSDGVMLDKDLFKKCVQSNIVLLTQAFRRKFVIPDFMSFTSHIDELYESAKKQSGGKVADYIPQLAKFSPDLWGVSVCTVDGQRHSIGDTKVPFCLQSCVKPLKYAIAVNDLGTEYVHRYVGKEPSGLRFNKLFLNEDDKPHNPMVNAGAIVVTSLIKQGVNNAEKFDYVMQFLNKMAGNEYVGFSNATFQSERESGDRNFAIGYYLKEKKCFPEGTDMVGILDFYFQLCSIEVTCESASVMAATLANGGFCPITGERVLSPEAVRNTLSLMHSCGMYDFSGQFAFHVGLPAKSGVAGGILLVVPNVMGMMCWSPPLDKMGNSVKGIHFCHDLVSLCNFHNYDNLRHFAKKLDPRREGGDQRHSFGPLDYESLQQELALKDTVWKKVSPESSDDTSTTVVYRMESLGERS
The assay is described as follows: Recombinant GAC two-step glutaminase assay. The conditions noted are these: for inhibition of phosphate-activated enzyme: GAC activated by inorganic phosphate before inhibitor. Type of assay: biochemical.

The test system of another assay is MDA-MB-231 cells. The assay is described as follows: MDA-MB-231 cell proliferation assay. Type of assay: cell-based, human.
In another assay the target is T2, R539L GAC mutant (Mus musculus, UniProt D3Z7P3, R539L).
T2 sequence (D3Z7P3 72-603 isoform D3Z7P3-2 R539L): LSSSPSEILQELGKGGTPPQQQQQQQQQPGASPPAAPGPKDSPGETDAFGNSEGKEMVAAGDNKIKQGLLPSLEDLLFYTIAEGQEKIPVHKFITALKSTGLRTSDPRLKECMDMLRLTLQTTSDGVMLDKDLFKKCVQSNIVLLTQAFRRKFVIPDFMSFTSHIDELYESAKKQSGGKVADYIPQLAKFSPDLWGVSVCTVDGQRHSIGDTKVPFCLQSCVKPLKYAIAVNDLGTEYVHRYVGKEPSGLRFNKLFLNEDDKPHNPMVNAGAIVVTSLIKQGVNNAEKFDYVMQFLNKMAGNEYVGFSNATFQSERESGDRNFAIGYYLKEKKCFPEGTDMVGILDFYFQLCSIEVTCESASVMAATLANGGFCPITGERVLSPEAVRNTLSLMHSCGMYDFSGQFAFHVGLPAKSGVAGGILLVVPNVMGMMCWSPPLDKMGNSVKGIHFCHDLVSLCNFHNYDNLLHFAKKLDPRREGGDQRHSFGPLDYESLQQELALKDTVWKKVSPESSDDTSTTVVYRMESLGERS
The assay is described as follows: Recombinant protein assay with R539L GAC mutant. It counts as biochemical. The conditions noted are these: concentrations up to 50 μM. In a few lines: (§1)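 Mouse GAC residues 72-603 in pET28a, wild type or site-directed mutant. Inhibitor in DMSO mixed with 50 nM enzyme and 21 mM glutamine in pH 8.6 Tris-acetate, then inorganic phosphate (136 mM) added; 10 min at 37°C; acid quench. Glutamate read by glutamate dehydrogenase/NAD coupling, A340 after 45 min room temperature against NAD-free blank; duplicates. IC50 from fixed-slope inhibitor curve fit.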

The next assay deals with T3, F532L GAC mutant (Mus musculus, UniProt D3Z7P3, F532L).
T3 sequence (D3Z7P3 72-603 isoform D3Z7P3-2 F532L): T2 sequence (D3Z7P3 72-603 isoform D3Z7P3-2 R539L) with F461L, L468R
The assay is described as follows: Recombinant protein assay with F532L GAC mutant. It counts as biochemical. The conditions noted are these: concentrations up to 50 μM. An outline of the steps: as §1

Assay [2] concerns the target T4, full-length wild-type GAC (Δ72 GAC) (Mus musculus, UniProt D3Z7P3).
T4 sequence (D3Z7P3 72-603 isoform D3Z7P3-2): T2 sequence (D3Z7P3 72-603 isoform D3Z7P3-2 R539L) with L468R
The assay is described as follows: Recombinant protein assay with full-length wild-type GAC. Type of assay: biochemical. An outline of the steps:
as §1

Take `O=C(Cc1ccccc1)Nc1nnc(CCSCCc2nnc(NC(=O)Cc3ccccc3)s2)s1` [BPTES, reference compound]: the “inhibition of phosphate-activated enzyme” value in assay [1] is given as “able to do so”. Further, the midpoint of inhibition in the assay on MDA-MB-231 cells (MDA-MB-231 cell proliferation), the IC50, lay at 3 µM.
For `CN(C)c1ccc(C2Nc3ccc4ccccc4c3C3=C2C(=O)CC(C)(C)C3)cc1Br` (centres unmarked) [compound 968, 5-(3-bromo-4-(dimethylamino)phenyl)-2,2-dimethyl-2,3,5,6-tetrahydrobenzo[a]phenanthridin-4(1H)-one], in assay [1], the inhibition at 10 µM worked out at 21 ± 5%, the inhibition at 25 µM was found to be 94 ± 1%, the inhibition at 50 µM was 95 ± 1% and the “inhibition of phosphate-activated enzyme” value is “unable to inhibit the phosphate-activated enzyme”. The IC50 in assay [1] (IC50, GAC 50 nM, glutamine 21 mM, phosphate 136 mM, 10 min, fixed slope inhibitor model, shorter GAC construct) was 9.3 µM and ~10 µM. Moreover, the inhibition of mutant entry at R539L GAC mutant is listed as “detectable inhibition was not observed”. On F532L GAC mutant, the inhibition of mutant result is “detectable inhibition was not observed”. Further, the concentration for half-maximal inhibition (IC50) in assay [2] worked out at 19 µM. Inhibition with MDA-MB-231 cells (Homo sapiens, MDA-MB-231) was half-maximal at 4.2 µM (IC50).

The IC50 is the concentration that gives 50% inhibition. For orientation: inhibition means how much of the control response was suppressed.

For the origin of these results see PMC3620022 (Molecular cancer therapeutics, 2012).
